Experimental data from ChEMBL document CHEMBL1123083, “Synthesis and antiherpetic activity of (S)-, (R)-, and (+/-)-9-[(2,3-dihydroxy-1-propoxy)methyl]guanine, linear isomers of 2'-nor-2'-deoxyguanosine” (J Med Chem, 1985).
In brackets after ≈: the same amount, converted by molar mass.

Key:
Human alphaherpesvirus 1 [1] = assay: Efficacy was evaluated against Oraficial HSV-1 infection in mice with lesions administered orally at dose 3.1 mg/kg per day; Total mice tested 10; format: ADME, organism-based; parameters: route oral; conditions: mouse, in vivo, po
Outline: (§1)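 HSV-1 strain S inoculated in the orofacial area of mice as previously described. Half-daily doses given by gavage 8 h apart, starting 3 h after infection, for 7 days. On day 7 after infection, mice with lesions per group and average lesion score were recorded (95% confidence interval). Significance was judged against placebo-treated infected mice (p < 0.05).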

Human alphaherpesvirus 1 [2] = assay: Efficacy was evaluated against Systemic HSV-1 infection in mice at a daily dose of 12.5 mg/kg administered orally.; format: ADME, organism-based; parameters: dose 12.5 mg/kg; conditions: mouse, in vivo, po
Outline: (§2)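 Mixed-sex ICR/Ha mice (10–20 g) were infected intraperitoneally with 50–100 LD50 of HSV-1 Schooler. Oral dosing of 0.1 mL twice daily for 7 days began immediately after infection. Groups were of about 10 mice. Deaths were recorded daily for 15 days, giving survivors/total and mean survival time with 95% CI. Significance was judged against placebo-treated infected mice using transformed survival times.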

Human alphaherpesvirus 1 [3] = assay: Efficacy was evaluated against Systemic HSV-1 infection in mice at a daily dose of 3.1 mg/kg administered orally.; format: ADME, organism-based; parameters: dose 3.1 mg/kg; conditions: mouse, in vivo, po; outline: as §2
Human alphaherpesvirus 1 [4] = assay: Efficacy was evaluated against Oraficial HSV-1 infection in mice with lesions administered orally at a dose 50 mg/kg per day.; format: ADME, organism-based; parameters: route oral; conditions: mouse, in vivo, po; outline: as §1
Human alphaherpesvirus 1 [5] = assay: Efficacy was evaluated against Oraficial HSV-1 infection in mice with lesions administered orally at a dose 12.5 mg/kg per day.; format: ADME, organism-based; parameters: route oral; conditions: mouse, in vivo, po; outline: as §1
Human alphaherpesvirus 1 [6] = assay: Efficacy was evaluated against Oraficial HSV-1 infection in mice with lesions administered orally at a dose 12.5 mg/kg per day; Total mice tested 10; format: organism-based; parameters: route oral; conditions: mouse, in vivo, po; outline: as §1
Human alphaherpesvirus 1 [7] = assay: Efficacy was evaluated against Oraficial HSV-1 infection in mice with lesions administered orally at a dose 50 mg/kg per day; Total mice tested 10; format: organism-based; parameters: route oral; conditions: mouse, in vivo, po; outline: as §1
Human alphaherpesvirus 1 [8] = assay: Efficacy was evaluated against Oraficial HSV-1 infection in mice with lesions administered orally at a dose 3.1 mg/kg per day.; format: ADME, organism-based; parameters: route oral; conditions: mouse, in vivo, po; outline: as §1
Human alphaherpesvirus 1 [9] = assay: Efficacy was evaluated against Systemic HSV-1 infection in mice at a daily dose of 12.5 mg/kg administered orally; Total mice tested 10; format: ADME, organism-based; parameters: dose 12.5 mg/kg; conditions: mouse, in vivo, po; outline: as §2
Human alphaherpesvirus 1 [10] = assay: Efficacy was evaluated against Systemic HSV-1 infection in mice at a daily dose of 3.1 mg/kg administered orally; Total mice tested 10; format: ADME, organism-based; parameters: dose 3.1 mg/kg; conditions: mouse, in vivo, po; outline: as §2
Human alphaherpesvirus 1 [11] = assay: Efficacy was evaluated against Systemic HSV-1 infection in mice at a daily dose of 50 mg/kg administered orally; Total mice tested 10; format: organism-based; parameters: dose 50 mg/kg; conditions: mouse, in vivo, po; outline: as §2
Human betaherpesvirus 5 [12] = assay: In vitro anti viral activity tested against HCMV(AD169) virus on MRC-5 cell monolayers; 20-25; format: functional; conditions: Human betaherpesvirus 5, MRC5; read-out: ED50 (the source's name)
Outline: (§3)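 MRC-5 monolayers were infected with HCMV AD169 for 1 h at 37 °C. Compound diluted in maintenance medium was then added and incubation continued for 7 days at 37 °C. Monolayers were stained and plaques counted. ED50 is the concentration reducing plaque number by 50%.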

Human alphaherpesvirus 1 [13] = assay: Evaluated for DNA polymerase inhibition activity against herpes simplex virus-1 (HSV-1); format: functional
Outline: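 Step II mixture supplied the phosphorylated test material. Step I: compound with HSV-1 thymidine kinase, 4 h, 37 °C. Step II: then HSV-1-infected HeLa crude extract plus GMP kinase, overnight, 30 °C. A 20 μL sample went to a 1 h, 37 °C DNA polymerase assay at pH 8 with activated salmon sperm DNA, 0.05 mM each dNTP ([³H]dTTP) and infected HeLa extract. (NH₄)₂SO₄ 0.1 M was present for the viral enzyme and omitted for the cellular polymerases. Read-out: TCA-precipitable radioactivity.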

Human alphaherpesvirus 1 [14] = assay: In vitro anti viral activity tested against HSV-1(Schooler) virus on Rabbit kidney cell cultures; 1-3; format: functional; conditions: Human alphaherpesvirus 1, kidney; read-out: ED50 (the source's name)
Outline: (§4)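 Confluent primary rabbit kidney monolayers were preincubated with serial drug dilutions in EMEM with 2% fetal calf serum and neomycin. They were then challenged with about 10 TCID50 of HSV-1 Schooler and incubated at 37 °C. Cytopathology was scored on day 5.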

Human alphaherpesvirus 2 [15] = assay: In vitro anti viral activity tested against HSV-2(Curtis) virus on Rabbit kidney cell cultures; 1-3; format: functional; conditions: Human alphaherpesvirus 2, kidney; read-out: ED50 (the source's name)
Outline: as §4, with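 “Schooler or HSV-2 Curtis” for “Schooler”, “5. ED50 is the concentration preventing cytopathology in half of the infected cultures.” for “5.”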

Human alphaherpesvirus 1 [16] = assay: Efficacy was evaluated against Systemic HSV-1 infection in mice at a daily dose of 50 mg/kg administered orally.; format: ADME, organism-based; parameters: dose 50 mg/kg; conditions: mouse, in vivo, po; outline: as §2
[17] = tested on: DNA polymerase (Homo sapiens); assay: Evaluated for DNA polymerase inhibition activity against HeLa cells.
Human alphaherpesvirus 1 [18] = assay: Efficacy was evaluated against Systemic HSV-1 infection in mice at a daily dose of 0.8 mg/kg administered subcutaneously.; format: ADME, organism-based; parameters: dose 0.8 mg/kg, route subcutaneous; conditions: mouse, in vivo, sc
Outline: (§5)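 ICR/Ha mice (10–20 g, mixed sex) were infected intraperitoneally with 50–100 LD50 of HSV-1 Schooler. Subcutaneous dosing of 0.1 mL twice daily for 4 days started immediately after infection. Groups were of about 10 mice. Survival was recorded daily for 15 days and reported as survivors/total and mean survival time (95% CI). Transformed survival times were compared with placebo-treated infected mice (p < 0.05).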

Mus musculus = assay: Efficacy was evaluated against Systemic HSV-1 infection in mice at a daily dose of 12.5 mg/kg administered subcutaneously.; format: ADME, organism-based; parameters: dose 12.5 mg/kg, route subcutaneous; conditions: in vivo, sc; outline: as §5
Human alphaherpesvirus 1 [19] = assay: Efficacy was evaluated against Systemic HSV-1 infection in mice at a daily dose of 3.1 mg/kg administered subcutaneously.; format: ADME, organism-based; parameters: dose 3.1 mg/kg, route subcutaneous; conditions: mouse, in vivo, sc; outline: as §5
Human alphaherpesvirus 1 [20] = assay: Efficacy was evaluated against Systemic HSV-1 infection in mice at a daily dose of 0.8 mg/kg administered subcutaneously; Tested mice 10; format: organism-based; parameters: dose 0.8 mg/kg, route subcutaneous; conditions: mouse, in vivo, sc; outline: as §5
Human alphaherpesvirus 1 [21] = assay: Efficacy was evaluated against Systemic HSV-1 infection in mice at a daily dose of 12.5 mg/kg administered subcutaneously; Tested mice 10; format: organism-based; parameters: dose 12.5 mg/kg, route subcutaneous; conditions: mouse, in vivo, sc; outline: as §5
Human alphaherpesvirus 1 [22] = assay: Efficacy was evaluated against Systemic HSV-1 infection in mice at a daily dose of 3.1 mg/kg administered subcutaneously; Tested mice 10; format: ADME, organism-based; parameters: dose 3.1 mg/kg, route subcutaneous; conditions: mouse, in vivo, sc; outline: as §5
Human betaherpesvirus 5 [23] = assay: In vitro anti viral activity tested against HCMV(AD169) virus on MRC-5 cell monolayers; 0.4-1.6; format: functional; conditions: Human betaherpesvirus 5, MRC5; read-out: ED50 (the source's name); outline: as §3
Human alphaherpesvirus 2 [24] = assay: In vitro anti viral activity tested against HSV-2(Curtis) virus on Rabbit kidney cell cultures; 3-6; format: functional; conditions: Human alphaherpesvirus 2, kidney; read-out: ED50 (the source's name)
Outline: as §4, with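 “Schooler or HSV-2 Curtis” for “Schooler”, “5. ED50 is the concentration preventing cytopathology in half of the infected cultures.” for “5.”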

Human alphaherpesvirus 3 = assay: In vitro anti viral activity tested against VZV(KMcC) virus on MRC-5 cell monolayers; 1-2; format: functional; conditions: Human alphaherpesvirus 3, MRC5; read-out: ED50 (the source's name)

Nc1nc2c(ncn2COCCO)c(=O)[nH]1 [ACYCLOVIR]
Mice with lesions (Human alphaherpesvirus 1 [1]): 10
Average survival (Human alphaherpesvirus 1 [2]): 7.6 days
Average survival (Human alphaherpesvirus 1 [3]): 6.5 days
Average lesion score (Human alphaherpesvirus 1 [4]): 1.45
Average lesion score (Human alphaherpesvirus 1 [5]): 2.95
Mice with lesions (Human alphaherpesvirus 1 [6]): 8
Mice with lesions (Human alphaherpesvirus 1 [7]): 6
Average lesion score (Human alphaherpesvirus 1 [8]): 3.75
Survivors (Human alphaherpesvirus 1 [9]): 1
Survivors (Human alphaherpesvirus 1 [10]): 0
Survivors (Human alphaherpesvirus 1 [11]): 2
EC50 (Human betaherpesvirus 5 [12]): 20 µg/mL (≈ 88.8 µM)
Inhibition (Human alphaherpesvirus 1 [13]): 85%
EC50 (Human alphaherpesvirus 1 [14]): 1 µg/mL (≈ 4.44 µM)
EC50 (Human alphaherpesvirus 2 [15]): 1 µg/mL (≈ 4.44 µM)
Average survival (Human alphaherpesvirus 1 [16]): 8.7 days
Inhibition [17]: 34%

Nc1nc2c(ncn2COC(CO)CO)c(=O)[nH]1 [GANCICLOVIR]
Average survival (Human alphaherpesvirus 1 [18]): 9.8 days
Average survival (Mus musculus): 14.6 days
Average survival (Human alphaherpesvirus 1 [19]): 12.6 days
Survivors (Human alphaherpesvirus 1 [20]): 3
Survivors (Human alphaherpesvirus 1 [21]): 7
Survivors (Human alphaherpesvirus 1 [22]): 5
EC50 (Human betaherpesvirus 5 [23]): 0.4 µg/mL (≈ 1.57 µM)
Inhibition (Human alphaherpesvirus 1 [13]): 55%
EC50 (Human alphaherpesvirus 1 [14]): 1 µg/mL (≈ 3.92 µM)
EC50 (Human alphaherpesvirus 2 [24]): 3 µg/mL (≈ 11.8 µM)
EC50 (Human alphaherpesvirus 3): 1 µg/mL (≈ 3.92 µM)
Inhibition [17]: 13%
